In data set [1] the test system is T1, Receptor-type tyrosine-protein kinase FLT3 (Homo sapiens), P36888 [D835Y].
T1 sequence (whole entry): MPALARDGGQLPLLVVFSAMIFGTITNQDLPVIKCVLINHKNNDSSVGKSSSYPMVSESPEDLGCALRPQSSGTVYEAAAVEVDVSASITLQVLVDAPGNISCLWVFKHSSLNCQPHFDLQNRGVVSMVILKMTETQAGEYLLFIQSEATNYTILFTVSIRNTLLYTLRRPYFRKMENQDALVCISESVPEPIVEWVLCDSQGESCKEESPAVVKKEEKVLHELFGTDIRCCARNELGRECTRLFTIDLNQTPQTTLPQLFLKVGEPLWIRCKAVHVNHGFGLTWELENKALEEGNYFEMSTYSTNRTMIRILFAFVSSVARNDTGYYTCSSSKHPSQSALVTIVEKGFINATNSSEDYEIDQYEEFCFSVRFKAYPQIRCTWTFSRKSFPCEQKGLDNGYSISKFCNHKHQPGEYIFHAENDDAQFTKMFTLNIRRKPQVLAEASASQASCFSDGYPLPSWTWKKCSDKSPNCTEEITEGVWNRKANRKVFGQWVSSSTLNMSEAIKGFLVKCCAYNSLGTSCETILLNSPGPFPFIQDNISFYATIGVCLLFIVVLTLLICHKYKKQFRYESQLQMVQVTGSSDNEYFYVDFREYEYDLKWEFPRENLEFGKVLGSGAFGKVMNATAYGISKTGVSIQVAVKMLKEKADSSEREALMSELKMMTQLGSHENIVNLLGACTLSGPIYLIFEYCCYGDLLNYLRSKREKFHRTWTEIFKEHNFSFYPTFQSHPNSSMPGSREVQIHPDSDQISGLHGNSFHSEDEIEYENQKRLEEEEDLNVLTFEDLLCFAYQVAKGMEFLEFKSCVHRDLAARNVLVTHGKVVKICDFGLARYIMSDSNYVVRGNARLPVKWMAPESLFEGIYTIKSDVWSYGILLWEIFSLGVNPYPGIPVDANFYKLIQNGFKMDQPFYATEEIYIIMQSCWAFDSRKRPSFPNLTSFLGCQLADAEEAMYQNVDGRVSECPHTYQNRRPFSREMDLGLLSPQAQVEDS
Description: Competitive binding affinity to FLT3 D835Y mutant (unknown origin) at 10 uM in presence of ATP relative to control.

A short description of data set [2]: Oral bioavailability in Hanover-Wistar rat at 2 mg/kg. Type of data set: ADME, organism-based. The note with it: in vivo.
The subject of data set [3] is Rattus norvegicus. The data set can be described thus: Cmax in Hanover-Wistar rat at 2 mg/kg, po. Type of data set: ADME, organism-based. Set-up: dose 2 mg/kg, route oral. The note with it: in vivo.
Data set [4] can be described thus: Intrinsic clearance in human liver microsomes measured per mg of protein. In kind it is ADME, Microsome. The note with it: read-out: CLH. Background: Liver microsomes are vesicles of endoplasmic reticulum, rich in cytochrome P450 enzymes.
The nature of data set [5]: Intrinsic permeability from basolateral to apical side in human Caco2 cells at 10 uM. The note with it: Caco-2, read-out: permeability. Type of data set: ADME, cell-based. (Passage across Caco-2 layers is used to estimate intestinal permeability.)
Data set [6] is described as follows: Intrinsic permeability from apical to basolateral side in human Caco2 cells at 10 uM. Type of data set: ADME, cell-based. The note with it: Caco-2, read-out: permeability.
The nature of data set [7]: Equilibrium aqueous solubility in phosphate buffer at pH 6.5 at 25 degC. In kind it is physicochemical.
In data set [8] the target is Platelet-derived growth factor receptor beta (Homo sapiens, UniProt P09619). The data set can be described thus: Binding affinity to PDGFRB (unknown origin).
Data set [9] concerns the target Mitogen-activated protein kinase 14 (Homo sapiens, UniProt Q16539). Description: Binding affinity to p38-alpha (unknown origin).
In data set [10] the target is Mitogen-activated protein kinase 11 (Homo sapiens, UniProt Q15759). The data set can be described thus: Binding affinity to p38-beta (unknown origin).
Data set [11] deals with Serine/threonine-protein kinase Nek1 (Homo sapiens, UniProt Q96PY6). The data set can be described thus: Binding affinity to NEK1 (unknown origin).
Data set [12] concerns the target Dual specificity mitogen-activated protein kinase kinase 6 (Homo sapiens, UniProt P52564). Description: Binding affinity to MEK6 (unknown origin).
In data set [13] the target is LIM domain kinase 2 (Homo sapiens, UniProt P53671). Description: Binding affinity to LIMK2 (unknown origin).
Data set [14] deals with Mitogen-activated protein kinase 10 (Homo sapiens, UniProt P53779). The data set can be described thus: Binding affinity to JNK3 (unknown origin).
In data set [15] the target is Mitogen-activated protein kinase 8 (Homo sapiens, UniProt P45983). The data set can be described thus: Binding affinity to JNK1 (unknown origin).
The target in data set [16] is eIF-2-alpha kinase GCN2 (Homo sapiens, UniProt Q9P2K8, S808G). Description: Binding affinity to GCN2 kinase domain 2 S808G mutant (unknown origin).
The target in data set [17] is Mitogen-activated protein kinase 6 (Homo sapiens, UniProt Q16659). The data set can be described thus: Binding affinity to ERK3 (unknown origin).
Data set [18] concerns the target Mitogen-activated protein kinase 3 (Homo sapiens, UniProt P27361). Description: Binding affinity to ERK1 (unknown origin).
Data set [19] concerns the target Serine/threonine-protein kinase 17A (Homo sapiens, UniProt Q9UEE5). Description: Binding affinity to DRAK1 (unknown origin).
Data set [20] concerns the target Death-associated protein kinase 2 (Homo sapiens, UniProt Q9UIK4). The data set can be described thus: Binding affinity to DAPK2 (unknown origin).
Data set [21] concerns the target Cyclin-dependent kinase 11B (Homo sapiens, UniProt P21127). The data set can be described thus: Binding affinity to CDC2L1 (unknown origin).
Data set [22] in a line: Clearance in human liver microsomes. Type of data set: ADME, Microsome. The note with it: read-out: CLH. In short, it runs like this: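 Intrinsic clearance was measured in vitro in human liver microsomes and expressed per mg microsomal protein.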
Data set [23] concerns the target Activated CDC42 kinase 1 (Homo sapiens) (UniProt Q07912). Description: Competitive binding affinity to ACK1 (unknown origin) at 10 uM in presence of ATP relative to control.
Data set [24] has as its target Serine/threonine-protein kinase ULK3 (Mus musculus) (UniProt Q3U3Q1). The data set can be described thus: Competitive binding affinity to mouse ULK3 at 10 uM in presence of ATP relative to control.
The target in data set [25] is T2, Serine/threonine-protein kinase STK11 (Homo sapiens) (UniProt Q15831).
T2 sequence (whole entry): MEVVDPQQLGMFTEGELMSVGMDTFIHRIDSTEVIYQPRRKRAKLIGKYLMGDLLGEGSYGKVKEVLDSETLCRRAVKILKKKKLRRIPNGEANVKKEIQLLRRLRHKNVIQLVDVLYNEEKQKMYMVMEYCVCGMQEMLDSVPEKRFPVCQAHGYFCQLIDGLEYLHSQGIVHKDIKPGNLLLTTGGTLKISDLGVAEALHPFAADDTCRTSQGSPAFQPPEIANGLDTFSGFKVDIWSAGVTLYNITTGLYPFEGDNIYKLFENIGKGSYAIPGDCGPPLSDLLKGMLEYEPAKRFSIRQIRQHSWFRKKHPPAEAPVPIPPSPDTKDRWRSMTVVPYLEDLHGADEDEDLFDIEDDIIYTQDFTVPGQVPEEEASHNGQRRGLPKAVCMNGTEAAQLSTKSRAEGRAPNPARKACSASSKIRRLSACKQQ
Description: Competitive binding affinity to STK11 (unknown origin) at 10 uM in presence of ATP relative to control.

The target of data set [26] is Serine/threonine-protein kinase 10 (Homo sapiens) (UniProt O94804). Description: Competitive binding affinity to STK10 (unknown origin) at 10 uM in presence of ATP relative to control.
For data set [27], the target named is Serine/threonine-protein kinase 24 (Homo sapiens) (UniProt Q9Y6E0). The data set can be described thus: Competitive binding affinity to STK24 (unknown origin) at 10 uM in presence of ATP relative to control.

≈ marks a conversion by molar mass, not a printed value. A value given as a limit tells only on which side of the number the result lay.

Chain of Serine/threonine-protein kinase ULK3 (Mus musculus) (Q3U3Q1 whole entry): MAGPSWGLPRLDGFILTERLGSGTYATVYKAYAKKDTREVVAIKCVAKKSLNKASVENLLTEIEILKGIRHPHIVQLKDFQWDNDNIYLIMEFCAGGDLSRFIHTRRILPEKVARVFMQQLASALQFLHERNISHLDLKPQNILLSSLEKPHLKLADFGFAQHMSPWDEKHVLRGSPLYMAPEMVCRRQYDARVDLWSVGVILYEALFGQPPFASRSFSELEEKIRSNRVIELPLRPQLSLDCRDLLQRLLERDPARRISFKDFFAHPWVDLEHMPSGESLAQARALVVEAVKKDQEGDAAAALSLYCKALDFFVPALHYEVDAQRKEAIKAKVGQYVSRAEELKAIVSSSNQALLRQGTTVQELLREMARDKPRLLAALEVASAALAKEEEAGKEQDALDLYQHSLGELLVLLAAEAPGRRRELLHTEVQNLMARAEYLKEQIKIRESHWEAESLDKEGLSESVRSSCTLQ
Chain of Serine/threonine-protein kinase 10 (Homo sapiens) (O94804 whole entry, looked up): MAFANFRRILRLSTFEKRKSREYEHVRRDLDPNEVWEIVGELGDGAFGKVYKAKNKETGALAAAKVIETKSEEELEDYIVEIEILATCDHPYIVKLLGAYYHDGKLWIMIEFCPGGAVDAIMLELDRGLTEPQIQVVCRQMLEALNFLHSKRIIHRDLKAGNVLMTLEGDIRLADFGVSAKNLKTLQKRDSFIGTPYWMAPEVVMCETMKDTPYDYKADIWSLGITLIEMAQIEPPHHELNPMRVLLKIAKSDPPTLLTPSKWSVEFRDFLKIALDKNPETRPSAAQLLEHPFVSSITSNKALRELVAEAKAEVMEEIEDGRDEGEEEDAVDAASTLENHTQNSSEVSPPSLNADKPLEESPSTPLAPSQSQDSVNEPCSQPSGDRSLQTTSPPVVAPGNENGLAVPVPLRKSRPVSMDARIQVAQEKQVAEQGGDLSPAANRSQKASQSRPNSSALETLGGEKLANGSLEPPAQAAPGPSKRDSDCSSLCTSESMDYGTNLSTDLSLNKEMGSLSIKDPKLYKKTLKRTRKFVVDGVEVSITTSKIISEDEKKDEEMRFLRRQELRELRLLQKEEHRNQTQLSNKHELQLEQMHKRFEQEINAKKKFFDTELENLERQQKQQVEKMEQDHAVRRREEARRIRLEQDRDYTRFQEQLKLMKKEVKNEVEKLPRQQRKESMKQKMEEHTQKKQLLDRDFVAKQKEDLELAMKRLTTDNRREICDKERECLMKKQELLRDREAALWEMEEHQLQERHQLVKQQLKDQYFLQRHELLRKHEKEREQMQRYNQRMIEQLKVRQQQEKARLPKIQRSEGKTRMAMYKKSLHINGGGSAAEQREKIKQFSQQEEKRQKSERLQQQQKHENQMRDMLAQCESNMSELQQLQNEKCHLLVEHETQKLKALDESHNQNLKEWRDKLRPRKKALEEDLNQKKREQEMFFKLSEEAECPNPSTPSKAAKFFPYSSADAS
Chain of Activated CDC42 kinase 1 (Homo sapiens) (Q07912 whole entry, looked up): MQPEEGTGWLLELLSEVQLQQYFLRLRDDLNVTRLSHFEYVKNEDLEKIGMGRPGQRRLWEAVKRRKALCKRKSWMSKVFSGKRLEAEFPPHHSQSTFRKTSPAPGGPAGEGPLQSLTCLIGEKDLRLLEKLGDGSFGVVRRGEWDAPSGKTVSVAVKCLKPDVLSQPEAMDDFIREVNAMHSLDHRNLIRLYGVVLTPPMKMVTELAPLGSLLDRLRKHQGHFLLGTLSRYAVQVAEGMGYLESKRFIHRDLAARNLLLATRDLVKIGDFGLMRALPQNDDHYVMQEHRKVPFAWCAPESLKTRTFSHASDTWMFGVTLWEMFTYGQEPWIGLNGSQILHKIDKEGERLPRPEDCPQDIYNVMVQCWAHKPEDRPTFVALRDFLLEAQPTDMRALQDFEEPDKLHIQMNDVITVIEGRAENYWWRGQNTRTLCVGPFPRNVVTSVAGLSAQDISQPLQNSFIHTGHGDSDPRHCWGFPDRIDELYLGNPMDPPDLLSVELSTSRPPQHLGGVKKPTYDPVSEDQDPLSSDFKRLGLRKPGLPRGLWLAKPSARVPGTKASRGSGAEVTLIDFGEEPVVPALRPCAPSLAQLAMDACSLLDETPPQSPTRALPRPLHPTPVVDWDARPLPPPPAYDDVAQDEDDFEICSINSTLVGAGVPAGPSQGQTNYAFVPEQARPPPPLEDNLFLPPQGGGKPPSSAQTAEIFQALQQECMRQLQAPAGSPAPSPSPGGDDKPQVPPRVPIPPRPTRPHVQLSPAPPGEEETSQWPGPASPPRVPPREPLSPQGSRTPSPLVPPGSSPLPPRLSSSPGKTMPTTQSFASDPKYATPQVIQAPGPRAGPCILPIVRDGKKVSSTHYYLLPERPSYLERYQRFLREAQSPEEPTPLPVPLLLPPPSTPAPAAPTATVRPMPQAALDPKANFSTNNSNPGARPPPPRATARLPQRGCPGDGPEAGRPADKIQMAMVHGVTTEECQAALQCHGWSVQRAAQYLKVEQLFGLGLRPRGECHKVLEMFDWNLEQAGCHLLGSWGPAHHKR
Chain of Platelet-derived growth factor receptor beta (P09619 whole entry): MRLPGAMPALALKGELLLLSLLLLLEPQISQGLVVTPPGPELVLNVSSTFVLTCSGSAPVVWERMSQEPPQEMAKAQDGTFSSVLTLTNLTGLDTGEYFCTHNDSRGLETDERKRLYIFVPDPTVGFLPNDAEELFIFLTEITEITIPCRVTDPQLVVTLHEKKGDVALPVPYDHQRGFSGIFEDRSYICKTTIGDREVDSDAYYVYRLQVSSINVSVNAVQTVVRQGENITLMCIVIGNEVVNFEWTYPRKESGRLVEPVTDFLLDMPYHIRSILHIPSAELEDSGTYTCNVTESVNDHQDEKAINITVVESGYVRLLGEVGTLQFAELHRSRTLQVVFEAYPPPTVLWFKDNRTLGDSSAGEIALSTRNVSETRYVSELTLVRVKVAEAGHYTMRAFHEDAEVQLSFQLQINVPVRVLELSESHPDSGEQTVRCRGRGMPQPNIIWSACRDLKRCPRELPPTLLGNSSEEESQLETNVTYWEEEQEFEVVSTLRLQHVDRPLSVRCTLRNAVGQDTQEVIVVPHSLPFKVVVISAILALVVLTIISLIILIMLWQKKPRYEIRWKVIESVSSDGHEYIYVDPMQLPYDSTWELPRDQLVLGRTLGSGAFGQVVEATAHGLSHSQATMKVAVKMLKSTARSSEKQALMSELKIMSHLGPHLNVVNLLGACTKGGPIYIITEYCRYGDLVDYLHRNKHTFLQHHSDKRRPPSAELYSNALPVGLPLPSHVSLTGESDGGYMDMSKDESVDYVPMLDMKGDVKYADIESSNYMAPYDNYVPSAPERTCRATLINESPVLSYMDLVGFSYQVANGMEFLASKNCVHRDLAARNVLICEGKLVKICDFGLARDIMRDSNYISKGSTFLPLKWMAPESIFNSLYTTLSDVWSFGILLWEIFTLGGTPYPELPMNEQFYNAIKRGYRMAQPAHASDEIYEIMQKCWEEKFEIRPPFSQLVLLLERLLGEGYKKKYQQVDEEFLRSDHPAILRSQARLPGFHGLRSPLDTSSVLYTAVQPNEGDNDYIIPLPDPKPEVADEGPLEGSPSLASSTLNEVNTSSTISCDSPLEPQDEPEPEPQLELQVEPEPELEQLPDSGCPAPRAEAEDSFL
Chain of Serine/threonine-protein kinase Nek1 (Q96PY6 whole entry): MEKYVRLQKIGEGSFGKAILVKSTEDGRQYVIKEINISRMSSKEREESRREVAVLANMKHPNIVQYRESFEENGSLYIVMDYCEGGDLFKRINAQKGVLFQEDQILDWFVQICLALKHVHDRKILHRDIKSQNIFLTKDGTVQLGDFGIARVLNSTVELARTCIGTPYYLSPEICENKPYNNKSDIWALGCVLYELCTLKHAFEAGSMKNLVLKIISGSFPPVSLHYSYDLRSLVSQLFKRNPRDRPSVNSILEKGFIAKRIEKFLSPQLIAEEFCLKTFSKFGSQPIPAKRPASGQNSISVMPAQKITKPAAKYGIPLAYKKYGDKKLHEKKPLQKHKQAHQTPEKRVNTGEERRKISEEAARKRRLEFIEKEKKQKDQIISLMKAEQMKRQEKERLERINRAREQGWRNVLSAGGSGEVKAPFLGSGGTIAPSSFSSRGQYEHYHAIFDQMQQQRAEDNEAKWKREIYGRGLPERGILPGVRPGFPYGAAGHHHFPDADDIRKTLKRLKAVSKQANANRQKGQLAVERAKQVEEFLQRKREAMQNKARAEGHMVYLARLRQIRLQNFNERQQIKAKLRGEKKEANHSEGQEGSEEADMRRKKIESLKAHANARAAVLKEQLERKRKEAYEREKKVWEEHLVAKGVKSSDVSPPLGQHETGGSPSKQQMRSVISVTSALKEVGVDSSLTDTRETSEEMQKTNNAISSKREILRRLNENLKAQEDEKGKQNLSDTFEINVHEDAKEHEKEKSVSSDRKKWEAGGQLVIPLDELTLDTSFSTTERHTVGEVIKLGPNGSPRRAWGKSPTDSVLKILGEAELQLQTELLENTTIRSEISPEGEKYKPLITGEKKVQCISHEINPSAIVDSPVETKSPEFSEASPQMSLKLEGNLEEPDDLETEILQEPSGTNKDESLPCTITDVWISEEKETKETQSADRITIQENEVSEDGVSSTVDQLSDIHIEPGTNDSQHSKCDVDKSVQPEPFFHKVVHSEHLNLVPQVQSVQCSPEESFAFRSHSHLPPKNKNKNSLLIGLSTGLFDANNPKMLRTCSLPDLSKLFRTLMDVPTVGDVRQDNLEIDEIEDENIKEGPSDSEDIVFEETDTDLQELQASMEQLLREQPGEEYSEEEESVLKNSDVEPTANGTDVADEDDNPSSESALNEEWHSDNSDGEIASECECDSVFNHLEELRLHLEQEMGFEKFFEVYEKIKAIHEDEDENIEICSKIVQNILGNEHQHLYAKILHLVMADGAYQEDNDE

Turning to `O[C@H]1CC[C@H](Nc2nccc(-n3ccc4ccccc43)n2)CC1`, in data set [1], the inhibition (as a rule, the relative decrease from the control value, in per cent) is less than 50%.

As for `O[C@H]1CC[C@H](Nc2nccc(-n3nnc4ccccc43)n2)CC1`, the inhibition in [1] turned out to be 99%.

For the compound `CS(=O)(=O)CCCOc1cccc2c1ccn2-c1ccnc(N[C@H]2CC[C@H](C(=O)N3CCC(O)CC3)CC2)n1`, in data set [2], the bioavailability (usually the share of a dose that reaches the circulation, judged against a reference dose that is usually intravenous) was 7%. The concentration in [3] peaked (Cmax) at 91 ng/mL. For the same compound, the microsomal CLint in data set [4] and in data set [22] was 30 µL/min/mg in each case. The Papp B→A at 10 µM in data set [5] worked out at 11.5 ×10⁻⁶ cm/s. In [6], the Papp A→B at 10 µM is 0.2 ×10⁻⁶ cm/s. In data set [7], the solubility (thermodynamic) (commonly the concentration in solution at equilibrium with solid) was determined as 3.9 µg/mL (≈ 7.02 µM). Besides, the Kd (in general, the equilibrium constant for the complex coming apart) in data set [8] came to 6800 nM; in data set [9] it was 8800 nM; in data set [10], 3200 nM; in data set [11], 4000 nM; in data set [12], 310 nM; in data set [13] it was 2800 nM. For the same compound, the Kd in data set [14] is 1.8 nM; in data set [15], 0.75 nM; in data set [16], 2700 nM; in data set [17], 330 nM; in data set [18], 1800 nM; in [19], 440 nM. Also, the Kd in data set [20] and in [21] was 1300 nM throughout.

For the compound `O=C([C@H]1CC[C@H](Nc2nccc(-n3nnc4ccccc43)n2)CC1)N1CCOCC1`, the inhibition in [23], in data set [24], in data set [25] and in data set [26] was less than 50% each time.

As for `O[C@H]1CC[C@H](Nc2nccc(-n3ncc4ccccc43)n2)CC1`, the inhibition in data set [1] is 100%.

For the compound `O[C@H]1CC[C@H](Nc2nccc(-c3n[nH]c4ccccc34)n2)CC1`, the figures for the inhibition in [1] and in data set [27] were 100% and 93%, respectively.

On to `N[C@H]1CC[C@H](Nc2nccc(-n3nnc4ccccc43)n2)CC1`, for which the inhibition in data set [23] is less than 50%; in data set [24] it was less than 50%; in [25], 98%; in data set [26], less than 50%.
